According to ChEMBL document CHEMBL4513216, “Probing the Open Global Health Chemical Diversity Library for Multistage-Active Starting Points for Next-Generation Antimalarials” (ACS Infect Dis, 2020):

Assay: Toxicity liver stage against HepG2, at 10uM
Assay type: cell-based
Parameters: test concentration 10 uM, cell line HepG2-A16-CD81EGFP
Details: human, HepG2-A16-CD81EGFP cells; read-out: INHIBITION
Summary of the method: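 Uninfected HepG2-A16-CD81EGFP cells, 3 × 10^3 per well, 1536-well, plated on prespotted compound at 10 μM final, parasite-free screening media added to match infected plates; puromycin 10 μM positive, DMSO 0.5% negative; run in parallel with 48 h PbLuc assay at 37 °C, 5% CO2; viability by CellTiter-Glo luminescence, normalized to controls.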

Row | SMILES | cytotoxicity at 10 µM [%]
1 | O=C1CN(c2ccc(CNC(=O)Nc3nnc(C4CC4)s3)cc2)CCN1 | -3.73
2 | OC(c1ccccc1)C1CCN(Cc2csc(-c3ncccn3)n2)CC1 (configuration not stated) | -3.87
3 | CC(C)(C)C(CCO)NC(=O)Nc1ccncc1 (configuration not stated) | -3.28
4 | CN1CCC(N[C@@H]2CO[C@H](CNC(=O)Nc3ccccc3)[C@H]2O)CC1 | 6.31
5 | O=C(NC[C@H]1OC[C@@H](NC2CCC(F)(F)CC2)[C@@H]1O)c1ccccc1 | -4.1
6 | COc1ccc(CC(=O)N2CC(=O)NCC(C)(C)C2)cc1 | -0.634
7 | O=C(Nc1cccc(C(F)(F)F)c1)N1CCN(CCn2ccnc2)CC1 | -25.3
8 | CS(=O)(=O)N1CCN(C(=O)C2CSCCC(=O)N2)CC1 (configuration not stated) | 0.565
9 | O=C(c1ccc2[nH]ccc2c1)N1CCCSCC1CN1CCCC1 (configuration not stated) | 9.4
10 | CCCS(=O)(=O)N1CCOC2(COCCN(C(C)=O)C2)C1 (configuration not stated) | 19.9
11 | O=C([C@H]1COC[C@H]2CN(CC3CC3)C[C@H]21)N1CCOCC1 | 11.8
12 | Cc1ccsc1C(=O)N1CCCn2nnc(Cn3cccn3)c2C1 | 7.37
13 | CC(C)Nc1ncnc2c1CCN(c1cc(C(F)(F)F)ncn1)CC2 | 6.07
14 | O=C(NCc1cccnc1)C1=NOC2(CCCN(CCO)C2)C1 (configuration not stated) | 5.66
15 | Clc1cccc(Cl)c1CNCCOc1ccccn1 | -13.2
16 | O=C(NCC(F)F)c1cc(-c2ccccc2)nc2ncnn12 | -3.37
17 | CCOC(=O)C1=NOC(Cc2cc(OC)c3c(c2)OCO3)C1 (configuration not stated) | 9.98
18 | Cc1cccc(NC(=O)c2cccc(OCc3nnnn3C)c2)n1 | 3
19 | CN[C@@H]1CCC[C@@H](Oc2ccccc2Oc2ccc(C)cc2)[C@@H]1O | -14.2
20 | Cc1nccn1-c1nccnc1C1CCCN(C2CCCC2)C1 (configuration not stated) | -0.55
21 | Cc1nc(CC(=O)N2CCc3nc(-c4cnccn4)nc(O)c3C2)cs1 | 16.2

Row | SMILES | cytotoxicity at 10 µM [%]
22 | COc1cc(Br)cc(CNC2CCCNC2=O)c1O (configuration not stated) | 2.37
23 | COCCCN(C)c1cc(C(F)(F)F)nc(-c2cccnc2)n1 | -4.83
24 | CN(Cc1cscn1)C(=O)C(c1ccccc1)N1CCSCC1 (configuration not stated) | 9.26
25 | O=C1OCCC1N1CCN(c2ccccn2)CC1 (configuration not stated) | 7.37
26 | Cc1n[nH]cc1CNC(=O)Nc1cccc(OCC(F)(F)F)c1 | 8.64
27 | Cn1cc(CCNC(=O)c2cc3ccccc3nc2N2CCCC2)cn1 | -1.29
28 | O=S(=O)(c1cc2ccccc2o1)N1CCCC1 | 20.2
29 | N#Cc1c(Cl)nsc1NCc1ccc(N2CCSCC2)cc1 | 1.24
30 | CCN1CCN(C(C)CNC(=O)Nc2nc3ccccc3s2)CC1 (configuration not stated) | -2.32
31 | O=C(c1ccc(F)c(Br)c1)N1CCCN2CCCC2C1 (configuration not stated) | -0.746
32 | CNS(=O)(=O)c1cccc(C(C)NCc2ccc(F)c(F)c2)c1 (configuration not stated) | 16.2
33 | CCS(=O)(=O)c1ccc(N2CCC(NC(=O)CC3CCCC3)CC2)cc1 | 22.7
34 | Cc1ccc(C(=O)NCCNCC2CNc3ccnn3C2)cc1F (configuration not stated) | -1.62
35 | O=C(CCc1ccsc1)NC1CCN(c2cccc(F)c2)CC1 | -3.89
36 | CNc1cc(N2CCCC2CNCc2ccco2)ncn1 (configuration not stated) | -10.4
37 | Cn1cc(NC(=O)CCc2ccsc2)ccc1=O | -2.9
38 | Cc1nc(CCNC(Cc2ccncc2)C(F)(F)F)cs1 (configuration not stated) | -1.48
39 | CC(NCc1cnc(C2CCC2)s1)c1ccc(-n2cccn2)cc1 (configuration not stated) | 7.67
40 | Cc1noc(CS(=O)(=O)C/C=C/c2ccccc2)n1 | -10.9
41 | CCSCc1cccc(NC(=O)N(C)Cc2ncnn2C)c1 | -0.477
42 | CCOc1ccccc1Oc1ccc(CN)cn1 | 6.03

Row | SMILES | cytotoxicity at 10 µM [%]
43 | Cc1cnc(CCN(C)C(=O)c2ccc(O)nc2C)s1 | -1.56
44 | CCOc1ccc(CSC(C)c2nc(C)no2)nc1 (configuration not stated) | -9.32
45 | CCC1CN(C)c2ccccc2CN1C(=O)Nc1cccc(F)c1 (configuration not stated) | 5.9
46 | CN(CCS(=O)(=O)c1cc(Cl)ccc1Cl)CC(=O)Nc1cccc(F)c1 | 13.9
47 | Cc1nc(CN2CCC23CCN(C(=O)c2ccco2)CC3)cs1 | -98.9
48 | COc1cccc(C(=O)C2CCCN(c3cc(C#N)ccn3)C2)c1 (configuration not stated) | 1.85
49 | CC(=O)NCC(=O)N1Cc2cnc(CC(C)C)nc2C1 | -6.12
50 | O=C(Nc1ccccc1)c1cccc(S(=O)(=O)NC[C@@H]2C[C@H](F)CN2)c1 | 2.83
51 | Cn1ccnc1C1CCN(S(=O)(=O)c2ccc3oc(=O)[nH]c3c2)CC1 | 1.93
52 | CCc1nnc(NC(=O)CCN2CC=C(c3cnn(C)c3)CC2)s1 | 2.66
53 | Cc1cccc2c(=O)c(C(=O)N3CCCC4(CN(C)C(=O)O4)C3)c[nH]c12 (configuration not stated) | 10.5
54 | CCC(C)Oc1ccc(CNCCNC(C)=O)cc1Cl (configuration not stated) | 1.12
55 | CCc1ncc(C(=O)N(C)Cc2cc(-c3ccncc3)no2)cn1 | -13.2
56 | Cc1ccc(CN(CCN(C)C)C(=O)Nc2ccc(C)c(C#N)c2)s1 | 5.57
57 | Cc1nccn1CCCN1CCC(c2nccn2CC2CCC2)CC1 | -20.8
58 | Cc1ccccc1N1CCCN(C(=O)CC2CN(C(C)C)CCO2)CC1 (configuration not stated) | -3.11
59 | Cc1c(NC(=O)c2ncn[nH]2)cccc1C(=O)NC(C)(C)C | -8.93
60 | Cc1cc(C(=O)NC(C)c2nnn[nH]2)c2cccc(C)c2n1 (configuration not stated) | -16.4
61 | Cc1ccccc1[C@@H]1CN(Cc2ccc(C(F)(F)F)nc2)C[C@H]1C(=O)O | 5.33
62 | O=C(NCc1nn(-c2ccccc2)c2c1CCC2)C1CC1 | -8.36
63 | CCn1cnnc1CNC(=O)N(C)Cc1ccc2c(c1)OCO2 | -5.83

Row | SMILES | cytotoxicity at 10 µM [%]
64 | CCN1CCN(CCNC(=O)c2ccn(-c3ccc(F)cc3)n2)CC1 | -26.2
65 | Cc1nc(C)n(C2CCCN(C(=O)c3cscn3)C2)n1 (configuration not stated) | -8.78
66 | Cc1nc(C)n(CC2CCCN2Cc2nc(N)c3ccccc3n2)n1 (configuration not stated) | -0.192
67 | CN(Cc1cn2ccccc2c1C#N)C1CCCN(c2cccnn2)C1 (configuration not stated) | -11.9
68 | Cn1ccnc1CN1CCCCC1Cn1cccn1 (configuration not stated) | 5.94
69 | COc1ccc(CN(C)[C@@H]2COC[C@H]2c2ccc(F)cc2)c(OC)c1 | 8.54
70 | CC(C)NC(=O)[C@@]12CCO[C@@H]1CCN(Cc1ccco1)C2 | -3.31
71 | O=C(NCc1cn2c(n1)CN(CC1CCOCC1)CC2)C1CCC1 | -12.1
72 | c1cc(CN2C[C@@H]3OCCN(CC4CC4)[C@@H]3C2)n[nH]1 | -109
73 | CS(=O)(=O)N1CCC2(CC1)CC(NCC1CC1)c1ccccc12 (configuration not stated) | -111
74 | CCN1c2ccc(-c3cncn3CC(=O)NC(C)(C)C)cc2CC1C (configuration not stated) | -0.579
75 | COc1cccc(C(=O)N2CCc3nc(C4CCCN4)ncc3C2)c1 (configuration not stated) | -7.28
76 | O=C(NCCc1ccccn1)[C@@H]1CC[C@@H]2[C@@H](CCN2Cc2ccoc2)O1 | 8.21
77 | Cc1ccc(CNC2CC3(CCN(CCO)CC3)c3ccccc32)s1 (configuration not stated) | -108
78 | O=C(c1ccccc1)N1CCC2(CC1)CNc1c(F)cccc12 | 7.33
79 | CN(C)Cc1cncc2c1CCN(Cc1cnn(C)c1)C2 | 4.13
80 | Cc1nnsc1CN1C[C@H]2CC[C@@H](C1)N(Cc1ccccc1)C2 | 9.47
81 | CSc1ccccc1CN1C[C@@H]2CC[C@H]1CN(Cc1[nH]cnc1C)C2 | -8.96
82 | CC1(C)CC(n2cc3nc(N4CCOCC4)[nH]cc-3c2=O)CC(C)(C)N1 | -19.9
